Results as given in ChEMBL document CHEMBL1133760, “4-(3-Chloro-4-methoxybenzyl)aminophthalazines: synthesis and inhibitory activity toward phosphodiesterase 5” (J Med Chem, 2000).
Structures can show the parent of a compound that is named as a salt.

What was measured:
[1] = Inhibition of phosphodiesterase 1 (PDE1) from porcine adrenal tissue; assay type: tissue-based, Sus scrofa; conditions: in the assay text read “porcine aorta” for “porcine adrenal tissue”
In short: (§1)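 Two-step radioisotopic PDE activity assay (modified) with 1 µM [3H]cGMP as substrate. Enzymes were isolated from porcine tissues, and PDE5 was purified by DEAE-Toyopearl 650S chromatography. Inhibitors were diluted from DMSO into assay buffer over 10^-10 to 10^-6 M, with 1% (v/v) DMSO final. IC50 came from log concentration-inhibition curves (at least four points), as the mean of three experiments.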

[2] = molecular target: T1, Phosphodiesterase 4A (Sus scrofa, UniProt O77823); assay: Inhibition of phosphodiesterase 4 (PDE4) from porcine liver, range 10.4-16.3
T1 sequence (O77823 whole entry): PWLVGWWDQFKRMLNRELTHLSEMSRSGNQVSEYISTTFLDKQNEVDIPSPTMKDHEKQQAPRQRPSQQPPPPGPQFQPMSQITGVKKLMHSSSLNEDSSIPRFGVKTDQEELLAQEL
In short: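 PDE4 isolated from porcine liver; activity measured by a modified two-step radioisotopic assay. Compounds dissolved in DMSO and diluted in assay buffer to 10^-10 to 10^-6 M, with 1% (v/v) final DMSO. IC50 taken from logarithmic concentration-inhibition curves of at least four points, as the mean of three experiments.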

[3] = organism: Sus scrofa; assay: Vasorelaxant effect was evaluated on isolated porcine coronary arteries precontracted with PGF-2 alpha; assay type: functional
In short: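 Endothelium-intact porcine coronary artery strips were held in Krebs-Henseleit (37 °C, pH 7.4, 95% O2-5% CO2) at 1 g resting tension. Endothelium was verified by 10^-8 M bradykinin relaxation after 50 mM KCl contraction. Strips were contracted with 10^-5 M PGF2α, then given cumulative compound additions. Relaxation was expressed as % of the PGF2α contraction. EC50 came from log concentration curves, as the mean of two experiments.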

[4] = molecular target: T2, Phosphodiesterase 3A (Sus scrofa, UniProt Q9XSW7); assay: Inhibition of phosphodiesterase 3 (PDE3) from porcine platelets; in short: as §1
T2 sequence (Q9XSW7 whole entry): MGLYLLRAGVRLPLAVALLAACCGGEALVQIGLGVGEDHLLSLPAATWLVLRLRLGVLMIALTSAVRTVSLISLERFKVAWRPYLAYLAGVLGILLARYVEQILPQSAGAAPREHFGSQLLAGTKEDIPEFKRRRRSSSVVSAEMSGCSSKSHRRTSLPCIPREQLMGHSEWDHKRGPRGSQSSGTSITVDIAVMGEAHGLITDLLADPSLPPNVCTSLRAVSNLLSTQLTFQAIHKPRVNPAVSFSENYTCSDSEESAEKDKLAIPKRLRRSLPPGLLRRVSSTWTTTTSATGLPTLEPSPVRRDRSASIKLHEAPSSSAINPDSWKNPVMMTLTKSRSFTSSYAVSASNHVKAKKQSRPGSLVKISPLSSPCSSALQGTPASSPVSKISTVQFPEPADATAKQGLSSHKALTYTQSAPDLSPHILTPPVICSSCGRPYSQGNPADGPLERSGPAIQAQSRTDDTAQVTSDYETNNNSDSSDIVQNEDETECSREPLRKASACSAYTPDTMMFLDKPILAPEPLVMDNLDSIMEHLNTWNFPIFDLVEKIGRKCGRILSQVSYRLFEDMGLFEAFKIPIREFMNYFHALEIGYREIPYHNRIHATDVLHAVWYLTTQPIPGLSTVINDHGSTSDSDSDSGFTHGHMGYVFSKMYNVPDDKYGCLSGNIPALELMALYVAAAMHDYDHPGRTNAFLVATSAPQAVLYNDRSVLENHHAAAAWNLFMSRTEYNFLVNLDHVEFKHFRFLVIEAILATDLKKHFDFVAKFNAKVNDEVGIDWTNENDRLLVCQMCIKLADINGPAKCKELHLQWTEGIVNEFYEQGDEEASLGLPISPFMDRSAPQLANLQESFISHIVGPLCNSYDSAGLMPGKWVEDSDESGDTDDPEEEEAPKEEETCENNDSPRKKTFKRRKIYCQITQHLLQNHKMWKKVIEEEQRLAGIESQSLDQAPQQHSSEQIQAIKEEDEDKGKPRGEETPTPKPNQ

[5] = molecular target: T1, Phosphodiesterase 4A; assay: Inhibition of phosphodiesterase 4 (PDE4) from porcine liver; in short: as §1
[6] = molecular target: T3, PDE II (Sus scrofa, UniProt F1SUV3); assay: Inhibition of phosphodiesterase 2 (PDE2) from porcine adrenal
[7] = Inhibition of phosphodiesterase 1 (PDE1) from porcine adrenal tissue, range 26.5-36.7; parameters: species or system Sus scrofa; conditions: in the assay text read “porcine aorta” for “porcine adrenal tissue”; in short: as §1
[8] = molecular target: T2, Phosphodiesterase 3A; assay: Inhibition of phosphodiesterase 3 (PDE3) from porcine platelets, range 31.8-60.7
[9] = Inhibition of phosphodiesterase 1 (PDE1) from porcine adrenal tissue, range 51.1-108; parameters: species or system Sus scrofa; conditions: in the assay text read “porcine aorta” for “porcine adrenal tissue”; in short: as §1
[10] = Pharmacokinetic parameter, Bioavailability (F) after 0.3 mg/kg po administration in rats; assay type: ADME, organism-based; conditions: rat, in vivo, read-out: BA
In short: (§2)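 Rats received a 0.3 mg/kg dose intravenously or orally, with n = 4 per route. Plasma pharmacokinetic parameters were then derived.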

[11] = Pharmacokinetic parameter, Cmax (plasma conc.) after 0.3 mg/kg po administration in rats; assay type: ADME, organism-based; parameters: dose 0.3 mg/kg, route oral; conditions: rat; in short: as §2
[12] = Pharmacokinetic parameter, AUC (area under curve) after 0.3 mg/kg po administration in rats; assay type: ADME, organism-based; parameters: dose 0.3 mg/kg, route oral; conditions: rat, in vivo; in short: as §2
[13] = Pharmacokinetic parameter, AUC (area under curve) after 0.3 mg/kg iv administration in rats; assay type: ADME, organism-based; parameters: dose 0.3 mg/kg, route intravenous; conditions: rat, in vivo; in short: as §2
[14] = Pharmacokinetic parameter, tmax after 0.3 mg/kg po administration in rats; assay type: ADME, organism-based; parameters: dose 0.3 mg/kg, route oral; conditions: rat, in vivo; in short: as §2
[15] = molecular target: T2, Phosphodiesterase 3A; assay: Inhibition of phosphodiesterase 3 (PDE3) from porcine platelets, range 11.4-26.9; in short: as §1
[16] = Inhibition of phosphodiesterase 1 (PDE1) from porcine adrenal tissue, range 20.0-34.4; parameters: species or system Sus scrofa; conditions: in the assay text read “porcine aorta” for “porcine adrenal tissue”; in short: as §1
[17] = molecular target: T3, PDE II; assay: Inhibition of phosphodiesterase 2 (PDE2) from porcine platelets, range 0.841-1.15; conditions: in the assay text read “porcine adrenal” for “porcine platelets”; in short: as §1
[18] = molecular target: T1, Phosphodiesterase 4A; assay: Inhibition of phosphodiesterase 4 (PDE4) from porcine liver, range 1.01-1.36; in short: as §1
[19] = Pharmacokinetic parameter, t1/2 after 0.3 mg/kg iv administration in rats; assay type: ADME, organism-based; parameters: dose 0.3 mg/kg, route intravenous; conditions: rat, in vivo; in short: as §2

**Q.** What does the source list for Cc1[nH]c(=O)c(C#N)cc1-c1ccncc1 [MILRINONE]?
**A.** IC50 [1]: > 100000 nM; IC50 [2]: 13000 nM

**Q.** For COc1ccc(CNc2nnc(N3CCC(O)CC3)c3ccc(C(F)(F)F)cc23)cc1Cl, which EC50 [3] is on record?
**A.** The EC50 was 120 nM.

**Q.** With COc1ccc(CNc2nnc(N3CCC(O)CC3)c3ccc(Cl)cc23)cc1Cl as the compound, how does the EC50 [3] read?
**A.** The EC50 was 780 nM.

**Q.** For COc1ccc(CNc2nnc(N3CCC(C(=O)O)CC3)c3ccc(C#N)cc23)cc1Cl, which EC50 [3] is on record?
**A.** Its EC50 is 170 nM.

**Q.** For COc1ccc(CNc2nnc(N3CCC(OC)CC3)c3ccc(C#N)cc23)cc1Cl, which EC50 [3] is on record?
**A.** The EC50 was 100 nM.

**Q.** With COc1ccc(CNc2nnc(N3CCC(O)CC3)c3ccc([N+](=O)[O-])cc23)cc1Cl as the compound, how does the EC50 [3] read?
**A.** The EC50 was 30 nM.

**Q.** For COc1ccc(CNc2nnc(N3CCC(CO)CC3)c3ccc(C#N)cc23)cc1Cl, which EC50 [3] is on record?
**A.** The EC50 was 19 nM.

**Q.** Which IC50 [4] does the source give for COc1ccc(C2CNC(=O)C2)cc1OC1CCCC1 (stereo not drawn) [ROLIPRAM] here?
**A.** Its IC50 is greater than 100000 nM.

**Q.** And the IC50 [1]?
**A.** Its IC50 is greater than 100000 nM.

**Q.** And the IC50 [5]?
**A.** The IC50 was 3630 nM.

**Q.** What about the IC50 [6] of the same compound?
**A.** Its IC50 is greater than 100000 nM.

**Q.** Which EC50 [3] does the source give for COc1ccc(CNc2nnc(N3CCC(=O)CC3)c3ccc(C#N)cc23)cc1Cl here?
**A.** The EC50 was 13 nM.

**Q.** Which results are given for CCCOc1ccccc1-c1nc2[nH]nnc2c(=O)[nH]1 [ZAPRINAST]?
**A.** IC50 [4]: > 100000 nM; IC50 [7]: 31200 nM; IC50 [5]: > 100000 nM

**Q.** For COc1ccc(CNc2nnc(N3CCC(C)(O)CC3)c3ccc(C#N)cc23)cc1Cl, which EC50 [3] is on record?
**A.** The EC50 was 130 nM.

**Q.** Which EC50 [3] does the source give for CCCc1nn(C)c2c(=O)[nH]c(-c3cc(S(=O)(=O)N4CCN(C)CC4)ccc3OCC)nc12 [SILDENAFIL CITRATE] here?
**A.** Its EC50 is 38 nM.

**Q.** Which EC50 [3] does the source give for COc1ccc(CNc2nnc(N3CC[S+]([O-])CC3)c3ccc(C#N)cc23)cc1Cl here?
**A.** Its EC50 is 50 nM.

**Q.** For COc1ccc(CNc2nnc(N3CCC(CCO)CC3)c3ccc(C#N)cc23)cc1Cl, which EC50 [3] is on record?
**A.** The EC50 was 30 nM.

**Q.** For OCCN(CCO)c1nc(N2CCCCC2)c2nc(N(CCO)CCO)nc(N3CCCCC3)c2n1 [DIPYRIDAMOLE], which IC50 [8] is on record?
**A.** Its IC50 is 44000 nM.

**Q.** What about the IC50 [9] of the same compound?
**A.** The IC50 was 74500 nM.

**Q.** With COc1ccc(CNc2nnc(N3CCN(CCO)CC3)c3ccc(C#N)cc23)cc1Cl as the compound, how does the EC50 [3] read?
**A.** The EC50 was 100 nM.

**Q.** Which EC50 [3] does the source give for COc1ccc(CNc2nnc(N3CCCCC3)c3ccc(C#N)cc23)cc1Cl here?
**A.** The EC50 was 39 nM.

**Q.** For COc1ccc(CNc2nnc(N3CCC(O)CC3)c3ccc(C#N)cc23)cc1Cl.Cl, which bioavailability [10] is on record?
**A.** The bioavailability was 19.5%.

**Q.** And the Cmax [11]?
**A.** Its Cmax is 25.5 ng/mL.

**Q.** What about the AUC [12] of the same compound?
**A.** The AUC was 32.4 ng·h/mL.

**Q.** What about the AUC [13] of the same compound?
**A.** Its AUC is 166 ng·h/mL.

**Q.** And the Tmax [14]?
**A.** Its Tmax is 0.25 h.

**Q.** And the IC50 [15]?
**A.** Its IC50 is 17500 nM.

**Q.** What about the IC50 [16] of the same compound?
**A.** The IC50 was 26200 nM.

**Q.** What about the IC50 [17] of the same compound?
**A.** Its IC50 is 984 nM.

**Q.** What about the IC50 [18] of the same compound?
**A.** Its IC50 is 1170 nM.

**Q.** And the EC50 [3]?
**A.** The EC50 was 13 nM.

**Q.** What about the half-life [19] of the same compound?
**A.** The half-life was 2.2 h.

**Q.** Which EC50 [3] does the source give for COc1ccc(CNc2nnc(N3CC=CCC3)c3ccc(C#N)cc23)cc1Cl here?
**A.** Its EC50 is 130 nM.

**Q.** Which EC50 [3] does the source give for COc1ccc(CNc2nnc(N3CCN(C)CC3)c3ccc(C#N)cc23)cc1Cl here?
**A.** Its EC50 is 320 nM.

**Q.** For COc1ccc(CNc2nnc(N3CCNCC3)c3ccc(C#N)cc23)cc1Cl, which EC50 [3] is on record?
**A.** The EC50 was 870 nM.
